# Source: ChEMBL document CHEMBL1125736, “N-[(omega-amino-1-hydroxyalkyl)phenyl]methanesulfonamide derivatives with class III antiarrhythmic activity” (1991)
# Experiments:
# Oryctolagus cuniculus [1] = organism: Oryctolagus cuniculus; test: Tested for conduction time measured at a pacing rate of 3 Hz in vitro with rabbit heart tissue preparations.; type: functional
# Outline: (§1)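 Isolated rabbit heart tissues, all from one heart, each its own baseline; 2 h equilibration, perfusate changed every 15 min, basal stimulation 2 Hz between measurements. Exposed to 10^-7, 10^-6 and 10^-5 M drug, 15 min each; values reported at 10^-5 M as percent change from baseline. Drug solutions prepared daily in glass-distilled water. Force and rate recorded on polygraph.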
# Oryctolagus cuniculus [2] = organism: Oryctolagus cuniculus; test: Tested for rate automaticity measured in beats per minute from unpaced right atria of rabbit heart.; type: functional; outline: as §1
# Oryctolagus cuniculus [3] = organism: Oryctolagus cuniculus; test: Tested for force of contraction measured in mg at a pacing rate of 2 Hz in vitro with rabbit heart tissue preparations.; type: functional; outline: as §1
# Oryctolagus cuniculus [4] = organism: Oryctolagus cuniculus; test: Tested for conduction time measured at a pacing rate of 1 Hz in vitro with rabbit heart tissue preparations.; type: functional; outline: as §1
# Oryctolagus cuniculus [5] = organism: Oryctolagus cuniculus; test: Tested for effective refractory period measured at a pacing rate of 1 Hz in vitro with rabbit heart tissue preparations.; type: functional; outline: as §1
# Oryctolagus cuniculus [6] = organism: Oryctolagus cuniculus; test: Tested for effective refractory period measured at a pacing rate of 3 Hz in vitro with rabbit heart tissue preparations.; type: functional; set-up: unit: %; outline: as §1
# Canis familiaris [7] = test: Conduction time from Q wave to T wave of lead II electrocardiogram was tested in dogs at a dose of 3.0 mg/kg through intravenous administration. (baseline value- 352+/-7); type: functional, Canis lupus familiaris
# Canis familiaris [8] = test: Conduction time from the His bundle to the onset of ventricular depolarizations was tested in dogs at a dose of 3.0 mg/kg through intravenous administration. (baseline value- 17+/-1 ); type: functional, Canis lupus familiaris, Cardiac ventricle
# Canis familiaris [9] = test: Compound was tested in vivo in dogs at a dose of 1.0 mg/kg through intravenous route and time at which sustained ventricular arrhythmias were induced was recorded.(Base line value-2); type: functional, Canis lupus familiaris, Cardiac ventricle
# Outline: (§2)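 Dogs with myocardial infarction were studied 3-9 days after infarction. They were reanesthetized with pentobarbital, ventilated, and electrodes were placed via thoracotomy; blood gases were monitored. Control ERPs and reproducible inducibility were set by programmed electrical stimulation, then cumulative iv doses were given. Agents were in glass-distilled water or NaOH-neutralized saline (pH 6.7-7.0). Animals were counted per category: NI, nonsustained, sustained, VF, or AV block preventing atrial pacing.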
# Canis familiaris [10] = test: Conduction time from the atrium to His bundle was tested in dogs at a dose of 10.0 mg/kg through intravenous administration. (baseline value- 73+/-3 ); type: functional, Canis lupus familiaris
# Canis familiaris [11] = test: Conduction time for ventricular refractory period of the second premature stimulus was tested in dogs at a dose of 1.0 mg/kg through intravenous administration. (baseline value- 123+/-4); type: functional, Canis lupus familiaris, Cardiac ventricle
# Canis familiaris [12] = test: Compound was tested in vivo in dogs at a dose of 10 mg/kg through intravenous route and time at which ventricular arrhythmias were not indicible was recorded.(Base line value-5); type: functional, Canis lupus familiaris, Cardiac ventricle; outline: as §2
# Canis familiaris [13] = test: Compound was tested in vivo in dogs at a dose of 0.3 mg/kg through intravenous route and time at which conduction block at the atrioventricular node prevented atrial pacing was recorded.(Base line value-0); type: functional, Canis lupus familiaris; outline: as §2
# Canis familiaris [14] = test: Compound was tested in vivo in dogs at a dose of 0.1 mg/kg through intravenous route and time at which conduction block at the atrioventricular node prevented atrial pacing was recorded.(Base line value-0); type: functional, Canis lupus familiaris; outline: as §2
# Canis familiaris [15] = test: Conduction time for ventricular refractory period of the second premature stimulus was tested in dogs at a dose of 10 mg/kg through intravenous administration. (baseline value- 123+/-4); type: functional, Canis lupus familiaris, Cardiac ventricle
# Canis familiaris [16] = test: Conduction time for ventricular refractory period of the first premature stimulus was tested in dogs at a dose of 10.0 mg/kg through intravenous administration. (baseline value- 137+/-4); type: functional, Canis lupus familiaris, Cardiac ventricle
# Canis familiaris [17] = test: Conduction time from the atrium to His bundle was tested in dogs at a dose of 3.0 mg/kg through intravenous administration. (baseline value 73+/-3 ); type: functional, Canis lupus familiaris
# Canis familiaris [18] = test: Compound was tested in vivo in dogs at a dose of 1.0 mg/kg through intravenous route and time at which ventricular fibrillation was induced was recorded.(Base line value-3); type: functional, Canis lupus familiaris, Cardiac ventricle; outline: as §2
# Canis familiaris [19] = test: Compound was tested in vivo in dogs at a dose of 3.0 mg/kg through intravenous route and time at which conduction block at the atrioventricular node prevented atrial pacing was recorded.(Base line value-0); type: functional, Canis lupus familiaris; outline: as §2
# Canis familiaris [20] = test: Conduction time for ventricular refractory period of the first premature stimulus was tested in dogs at a dose of 3.0 mg/kg through intravenous administration. (baseline value- 137+/-4); type: functional, Canis lupus familiaris, Cardiac ventricle
# Canis familiaris [21] = test: Compound was tested in vivo in dogs at a dose of 10.0 mg/kg through intravenous route and time at which conduction block at the atrioventricular node prevented atrial pacing was recorded.(Base line value-0); type: functional, Canis lupus familiaris; outline: as §2
# Canis familiaris [22] = test: Compound was tested in vivo in dogs at a dose of 3.0 mg/kg through intravenous route and number of animals in which ventricular arrhythmias were not inducible was recorded.(Base line value-5)
# Canis familiaris [23] = test: Conduction time from Q wave to T wave of lead II electrocardiogram was tested in dogs at a dose of 10 mg/kg through intravenous administration. (baseline value- 352+/-7); type: functional, Canis lupus familiaris
# Canis familiaris [24] = test: Compound was tested in vivo in dogs at a dose of 1.0 mg/kg through intravenous route and time at which nonsustained ventricular arrhythmias were induced was recorded.(Base line value-0); type: functional, Canis lupus familiaris, Cardiac ventricle; outline: as §2
# Canis familiaris [25] = test: Compound was tested in vivo in dogs at a dose of 1.0 mg/kg through intravenous route and time at which ventricular arrhythmias were not indicible was recorded.(Base line value-5); type: functional, Canis lupus familiaris, Cardiac ventricle; outline: as §2
# Canis familiaris [26] = test: Compound was tested in vivo in dogs at a dose of 10.0 mg/kg through intravenous route and time at which sustained ventricular arrhythmias were induced was recorded.(Base line value-2); type: functional, Canis lupus familiaris, Cardiac ventricle; outline: as §2
# Canis familiaris [27] = test: Conduction time from Q wave to T wave of lead II electrocardiogram was tested in dogs at a dose of 1.0 mg/kg through intravenous administration. (baseline value- 352+/-7); type: functional, Canis lupus familiaris
# Canis familiaris [28] = test: Compound was tested in vivo in dogs at a dose of 10.0 mg/kg through intravenous route and time at which ventricular fibrillation was induced was recorded.(Base line value-6); type: functional, Canis lupus familiaris, Cardiac ventricle; details: in the assay text read “Base line value-3” for “Base line value-6”; outline: as §2
# Canis familiaris [29] = test: Compound was tested in vivo in dogs at a dose of 10.0 mg/kg through intravenous route and time at which nonsustained ventricular arrhythmias were induced was recorded.(Base line value-1); type: functional, Canis lupus familiaris, Cardiac ventricle; outline: as §2
# Canis familiaris [30] = test: Conduction time from the atrium to His bundle was tested in dogs at a dose of 1.0 mg/kg through intravenous administration. (baseline value- 73+/-3 ); type: functional, Canis lupus familiaris
# Canis familiaris [31] = test: Conduction time for ventricular refractory period of the second premature stimulus was tested in dogs at a dose of 3.0 mg/kg through intravenous administration. (baseline value- 123+/-4); type: functional, Canis lupus familiaris, Cardiac ventricle
# Canis familiaris [32] = test: Compound was tested in vivo in dogs at a dose of 3.0 mg/kg through intravenous route and time at which sustained ventricular arrhythmias were induced was recorded.(Base line value-2); type: functional, Canis lupus familiaris, Cardiac ventricle; outline: as §2
# Canis familiaris [33] = test: Compound was tested in vivo in dogs at a dose of 1.0 mg/kg through intravenous route and time at which conduction block at the atrioventricular node prevented atrial pacing was recorded.(Base line value-0); type: functional, Canis lupus familiaris; outline: as §2
# Canis familiaris [34] = test: Conduction time for ventricular refractory period of the first premature stimulus was tested in dogs at a dose of 1.0 mg/kg through intravenous administration. (baseline value- 137+/-4); type: functional, Canis lupus familiaris, Cardiac ventricle
# Canis familiaris [35] = test: Compound was tested in vivo in dogs at a dose of 3.0 mg/kg through intravenous route and time at which nonsustained ventricular arrhythmias were induced was recorded.(Base line value-1); type: functional, Canis lupus familiaris, Cardiac ventricle; details: in the assay text read “Base line value-0” for “Base line value-1”; outline: as §2
# Canis familiaris [36] = test: Compound was tested in vivo in dogs at a dose of 3.0 mg/kg through intravenous route and time at which ventricular fibrillation was induced was recorded.(Base line value-6); type: functional, Canis lupus familiaris, Cardiac ventricle; details: in the assay text read “Base line value-3” for “Base line value-6”; outline: as §2
# Canis familiaris [37] = test: Conduction time from the His bundle to the onset of ventricular depolarizations was tested in dogs at a dose of 10.0 mg/kg through intravenous administration. (baseline value- 17+/-1 ); type: functional, Canis lupus familiaris, Cardiac ventricle
# Canis familiaris [38] = test: Conduction time from the His bundle to the onset of ventricular depolarizations was tested in dogs at a dose of 1.0 mg/kg through intravenous administration. (baseline value- 17+/-1 ); type: functional, Canis lupus familiaris, Cardiac ventricle
structure (smiles),measurement,setting,value
CS(=O)(=O)Nc1ccc(C(O)CCCN2CCCCCC2)cc1 (stereo not drawn),CT3,Oryctolagus cuniculus [1],0.2
same,Rate,Oryctolagus cuniculus [2],-11
same,FOC,Oryctolagus cuniculus [3],3.4
same,CT1,Oryctolagus cuniculus [4],1
same,ERP1,Oryctolagus cuniculus [5],17.1
same,ERP3,Oryctolagus cuniculus [6],18.3
CCCCCCCN(CC)CCCCc1ccc(NS(C)(=O)=O)cc1,CT3,Oryctolagus cuniculus [1],140
same,Rate,Oryctolagus cuniculus [2],-27
same,FOC,Oryctolagus cuniculus [3],-24.2
same,CT1,Oryctolagus cuniculus [4],67.2
same,ERP1,Oryctolagus cuniculus [5],28.3
same,ERP3,Oryctolagus cuniculus [6],19.2
CCCCCCCNCCCC(O)c1ccc(NS(C)(=O)=O)cc1 (stereo not drawn),CT3,Oryctolagus cuniculus [1],8.3
same,Rate,Oryctolagus cuniculus [2],-25
same,FOC,Oryctolagus cuniculus [3],-12.1
same,CT1,Oryctolagus cuniculus [4],-7.4
same,ERP1,Oryctolagus cuniculus [5],0.4
same,ERP3,Oryctolagus cuniculus [6],6.8
CCCCCCCN(CC)CCC(O)c1ccc(NS(C)(=O)=O)cc1 (stereo not drawn),CT3,Oryctolagus cuniculus [1],40.3
same,Rate,Oryctolagus cuniculus [2],-35
same,FOC,Oryctolagus cuniculus [3],-23
same,CT1,Oryctolagus cuniculus [4],15.7
same,ERP1,Oryctolagus cuniculus [5],37.5
same,ERP3,Oryctolagus cuniculus [6],39.3
CCCCCN(CC)CCCC(O)c1ccc(NS(C)(=O)=O)cc1 (stereo not drawn),CT3,Oryctolagus cuniculus [1],11.9
same,Rate,Oryctolagus cuniculus [2],-20
same,FOC,Oryctolagus cuniculus [3],17.1
same,CT1,Oryctolagus cuniculus [4],8.6
same,ERP1,Oryctolagus cuniculus [5],20.8
same,ERP3,Oryctolagus cuniculus [6],11.6
CC1CCN(CCCC(O)c2ccc(NS(C)(=O)=O)cc2)CC1 (stereo not drawn),CT3,Oryctolagus cuniculus [1],-6.5
same,FOC,Oryctolagus cuniculus [3],-1
same,CT1,Oryctolagus cuniculus [4],-2
same,ERP1,Oryctolagus cuniculus [5],4.5
same,ERP3,Oryctolagus cuniculus [6],10.5
CCCCCCCN(CC)CCCC(O)c1ccc(Cl)cc1.Cl (stereo not drawn),Rate,Oryctolagus cuniculus [2],-12
same,FOC,Oryctolagus cuniculus [3],-21
same,CT1,Oryctolagus cuniculus [4],4
same,ERP1,Oryctolagus cuniculus [5],10.5
same,ERP3,Oryctolagus cuniculus [6],14
CCCCCCC[N+](CC)(CC)CCCCc1ccc(Cl)cc1.O=P([O-])(O)O [CLOFILIUM PHOSPHATE],CT3,Oryctolagus cuniculus [1],-1.4
same,Rate,Oryctolagus cuniculus [2],-22
same,FOC,Oryctolagus cuniculus [3],-10
same,CT1,Oryctolagus cuniculus [4],0
same,ERP1,Oryctolagus cuniculus [5],3
same,ERP3,Oryctolagus cuniculus [6],3.4
CC(C)NCC(O)c1ccc(NS(C)(=O)=O)cc1.Cl (stereo not drawn) [SOTALOL HYDROCHLORIDE],Time,Canis familiaris [7],197 ms
same,Time,Canis familiaris [8],39 ms
same,Time,Canis familiaris [9],2 animals
same,Time,Canis familiaris [10],107 ms
same,Time,Canis familiaris [11],126 ms
same,Time,Canis familiaris [12],5 animals
same,Time,Canis familiaris [13],0 animals
same,Time,Canis familiaris [14],0 animals
same,Time,Canis familiaris [15],141 ms
same,Time,Canis familiaris [16],157 ms
same,Time,Canis familiaris [17],90 ms
same,Time,Canis familiaris [18],0 animals
same,Time,Canis familiaris [19],0 animals
same,Time,Canis familiaris [20],152 ms
same,Time,Canis familiaris [21],4 animals
same,Number of animals not inducible,Canis familiaris [22],7 animals
same,Time,Canis familiaris [23],181 ms
same,Time,Canis familiaris [24],0 animals
same,Time,Canis familiaris [25],8 animals
same,Time,Canis familiaris [26],0 animals
same,Time,Canis familiaris [27],197 ms
same,Time,Canis familiaris [28],0 animals
same,Time,Canis familiaris [29],1 animals
same,Time,Canis familiaris [30],77 ms
same,Time,Canis familiaris [31],138 ms
same,Time,Canis familiaris [32],1 animals
same,Time,Canis familiaris [33],0 animals
same,Time,Canis familiaris [34],145 ms
same,Rate,Oryctolagus cuniculus [2],-10
same,FOC,Oryctolagus cuniculus [3],6
same,CT1,Oryctolagus cuniculus [4],-11.7
same,Time,Canis familiaris [35],2 animals
same,Time,Canis familiaris [36],0 animals
same,Time,Canis familiaris [37],42 ms
same,ERP1,Oryctolagus cuniculus [5],7.3
same,Time,Canis familiaris [38],40 ms
same,ERP3,Oryctolagus cuniculus [6],4.9
